Measured values taken from article PMC3780362 (Nuclear medicine and biology, 2009).

Experiments:
5-HT1B = 5-HT1B (Homo sapiens, UniProt P28222); experiment: NIMH Psychoactive Drug Screening Program binding; conditions: based on the in vitro data
human 5-HT1B receptor = conditions: selectivity; cited from earlier work
5-HT1B receptor [1] = target: T1, 5-HT1B receptor (Macaca mulatta, UniProt F6SFA9); experiment: Baseline brain PET imaging with [11C]P943; assay type: in vivo, Rhesus monkey
How it was run: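 Rhesus monkeys (5-8 kg) were fasted overnight, given ketamine 10 mg/kg i.m. and glycopyrrolate, then kept on ~2% isoflurane and scanned on HRRT PET after a transmission scan. Tracer dose was 5-7 mCi. Bolus scan: one animal, 120 min list-mode acquisition. Bolus plus infusion scans: Kbol 150 min, four animals. BPND = mean ROI/cerebellum concentration over 70-100 min, minus 1.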

5-HT1B receptor [2] = target: T1, 5-HT1B receptor; experiment: Binding selectivity PET study: blocking of [11C]P943 with GR127935; assay type: in vivo, Rhesus monkey
How it was run: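 About three hours later came a second scan with GR127935 2 mg/kg i.v. bolus given before the tracer. Dose was 5.4 ± 0.7 mCi at 6.3 ± 0.9 mCi/nmol. BPND = ROI/cerebellum ratio from 70-100 min, minus 1, in control and blocked scans.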

5-HT1B receptor [3] = target: T1, 5-HT1B receptor; experiment: Binding saturability PET study; assay type: in vivo, Rhesus monkey; conditions: high SA
How it was run: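 Self-block design: 2 anesthetized rhesus monkeys, each scanned on two days at high, medium and low specific activity by adding unlabeled test compound (12 scans). Dosing was 2 min i.v. bolus plus 118 min constant infusion, Kbol 150 min for high-SA scans. Net high SA at injection was 111.7 MBq/nmol. BPND = ROI/cerebellum equilibrium ratio over 70-100 min, minus 1.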

[4] = Mean of two monkeys, GR127935 2 mg/kg i.v.
[5] = Monkey#1, GR127935 2 mg/kg i.v.
[6] = Monkey#2, GR127935 2 mg/kg i.v.

T1 sequence (F6SFA9 1-390): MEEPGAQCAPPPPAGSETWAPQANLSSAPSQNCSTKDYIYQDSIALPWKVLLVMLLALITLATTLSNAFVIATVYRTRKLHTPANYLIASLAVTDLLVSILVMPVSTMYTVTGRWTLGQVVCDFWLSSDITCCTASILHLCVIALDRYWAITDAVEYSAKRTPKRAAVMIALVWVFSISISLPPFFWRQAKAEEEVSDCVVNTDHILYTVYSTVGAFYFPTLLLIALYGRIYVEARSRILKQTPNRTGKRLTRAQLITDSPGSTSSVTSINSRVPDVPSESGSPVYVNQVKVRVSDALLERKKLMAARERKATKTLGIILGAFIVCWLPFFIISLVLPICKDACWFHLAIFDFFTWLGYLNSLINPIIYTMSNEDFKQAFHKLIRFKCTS
Chain of 5-HT1B (P28222 whole entry, species assumed): as the sequence (F6SFA9 1-390) above, with A20V, T35A, A45S, V105I, D198E, R301K, L337M counted along it

SMILES: COC(C)(C)c1ccc(N2CC[C@@H](Cc3ccccc3N3CCN(C)CC3)C2=O)cc1 [P943, R-1-[4-(2-methoxy-isopropyl)-phenyl]-3-[2-(4-methyl-piperazin-1-yl)benzyl]-pyrrolidin-2-one]
- affinity for 5HT1B higher than for 5-HT1A receptors (5-HT1B): 50-100 times
- affinity for other 5-HT and non-5-HT receptors lower than for 5-HT1B (human 5-HT1B receptor): at least 100 fold

SMILES: COC(C)(C)c1ccc(N2CC[C@@H](Cc3ccccc3N3CCN(C)CC3)C2=O)cc1 [[^11C]P943, (R)-1-(4-(2-methoxypropan-2-yl)phenyl)-3-(2-(4-methylpiperazin-1-yl)benzyl)pyrrolidin-2-one]
- time of peak uptake in most brain regions (5-HT1B receptor [1]; 2 hr baseline scan, bolus injection): 10 to 30 min
- time at which equilibrium was reached in the brain (5-HT1B receptor [1]; bolus plus infusion): ~70 min
- BPND frontal cortex, control scan (5-HT1B receptor [2]; before blockade, paired study): 0.49
- BPND occipital, control scan (5-HT1B receptor [2]; before blockade, paired study): 0.71
- BPND at high specific activity, globus pallidus (5-HT1B receptor [3]): 0.57
- BPND at high specific activity, occipital cortex (5-HT1B receptor [3]; highest value): 0.80

SMILES: COc1ccc(NC(=O)c2ccc(-c3ccc(-c4noc(C)n4)cc3C)cc2)cc1N1CCN(C)CC1 [GR127935]
- %Reduction in BPND Caudate (5-HT1B receptor [2]; [4]): 62%
- %Reduction in BPND Cingulate (5-HT1B receptor [2]; [4]): 64%
- %Reduction in BPND Frontal (5-HT1B receptor [2]; [4]): 91%
- %Reduction in BPND Globus Pallidus (5-HT1B receptor [2]; [4]): 73%
- %Reduction in BPND Insula (5-HT1B receptor [2]; [4]): 53%
- %Reduction in BPND Occipital (5-HT1B receptor [2]; [4]): 95%
- %Reduction in BPND Putamen (5-HT1B receptor [2]; [4]): 40%
- %Reduction in BPND Thalamus (5-HT1B receptor [2]; [4]): 75%
- %Reduction in BPND Caudate (5-HT1B receptor [2]; [5]): 78%
- %Reduction in BPND Cingulate (5-HT1B receptor [2]; [5]): 66%
- %Reduction in BPND Frontal (5-HT1B receptor [2]; [5]): 84%
- %Reduction in BPND Globus Pallidus (5-HT1B receptor [2]; [5]): 80%
- %Reduction in BPND Insula (5-HT1B receptor [2]; [5]): 61%
- %Reduction in BPND Occipital (5-HT1B receptor [2]; [5]): 96%
- %Reduction in BPND Putamen (5-HT1B receptor [2]; [5]): 47%
- %Reduction in BPND Thalamus (5-HT1B receptor [2]; [5]): 76%
- %Reduction in BPND Caudate (5-HT1B receptor [2]; [6]): 45%
- %Reduction in BPND Cingulate (5-HT1B receptor [2]; [6]): 61%
- %Reduction in BPND Frontal (5-HT1B receptor [2]; [6]): 98%
- %Reduction in BPND Globus Pallidus (5-HT1B receptor [2]; [6]): 66%
- %Reduction in BPND Insula (5-HT1B receptor [2]; [6]): 45%
- %Reduction in BPND Occipital (5-HT1B receptor [2]; [6]): 94%
- %Reduction in BPND Putamen (5-HT1B receptor [2]; [6]): 33%
- %Reduction in BPND Thalamus (5-HT1B receptor [2]; [6]): 74%
- BPND frontal cortex after blockade (5-HT1B receptor [2]; after GR127935 2 mg/kg i.v.): 0.06
- BPND occipital after blockade (5-HT1B receptor [2]; after GR127935 2 mg/kg i.v.): 0.03
